Experimental data taken from article PMC2659690 (Molecular Pharmaceutics, 2008).
Where a SMILES comes first, the peptide text is derived from it. [ ]: non-standard residue; d: D form. Sar = CNCC(=O)O

Experiments:
Capan-2 cells = test: Cell proliferation; type: cell-based; conditions: Homo sapiens, Capan-2, pH 6, read-out: GI50 Capan-2
Method in brief: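 Capan-2 cells (passages 50-54) in antibiotic-free RPMI-1640 plus 10% FBS were plated at 125,000 per well and allowed 24 h to attach. After a rinse with pH 6.0 uptake buffer, they received test compound in the same buffer (twofold series, 4 to 0.25 mmol/L; buffer-only wells as 100% viability) for 4 h at 37 °C. Two washes and 24 h recovery in medium followed.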

Chemical stability = type: physicochemical; conditions: pH 7.4 phosphate buffer, 37 °C; mean ± SD, n = 3
[1] = Stability in human plasma; type: in vitro ADME; conditions: undiluted human plasma, 37 °C; mean ± SD, n = 3
Caco-2 cell homogenates = test: Enzymatic stability in Caco-2 cell homogenate; type: in vitro ADME, human; conditions: 500 μg/mL protein, 37 °C, mean ± SD, n = 3
AsPC-1 cell homogenates = test: Enzymatic stability in AsPC-1 cell homogenate; type: in vitro ADME, human; conditions: 500 μg/mL protein, 37 °C, mean ± SD, n = 3
Capan-2 cell homogenates = test: Enzymatic stability in Capan-2 cell homogenate; type: in vitro ADME, human; conditions: 500 μg/mL protein, 37 °C, mean ± SD, n = 3
thymidine phosphorylase = target: T1, thymidine phosphorylase (Homo sapiens, UniProt P19971); test: Resistance to metabolism by thymidine phosphorylase; type: in vitro ADME; conditions: 200 μM substrate, TP 2.0 ng/μL, phosphate buffer pH 7.0, 37 °C; mean ± SD, n = 3
T1 sequence (P19971 11-482): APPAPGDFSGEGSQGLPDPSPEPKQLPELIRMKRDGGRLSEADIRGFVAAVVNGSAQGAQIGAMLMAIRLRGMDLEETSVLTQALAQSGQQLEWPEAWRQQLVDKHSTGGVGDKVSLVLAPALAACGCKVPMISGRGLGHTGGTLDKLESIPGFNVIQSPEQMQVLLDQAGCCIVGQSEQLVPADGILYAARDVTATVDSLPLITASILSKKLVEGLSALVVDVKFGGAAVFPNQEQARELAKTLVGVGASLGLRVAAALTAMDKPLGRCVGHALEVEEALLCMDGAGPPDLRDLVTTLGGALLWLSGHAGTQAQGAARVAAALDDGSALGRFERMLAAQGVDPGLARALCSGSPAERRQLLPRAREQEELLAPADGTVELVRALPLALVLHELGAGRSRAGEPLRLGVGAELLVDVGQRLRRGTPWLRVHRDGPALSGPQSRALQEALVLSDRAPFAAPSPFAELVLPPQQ

PEPT1 [2] = target: T2, PEPT1 (Homo sapiens, UniProt P46059); test: [3H]Gly-Sar uptake inhibition in Caco-2 cells; type: cell-based
T2 sequence (P46059 1-708): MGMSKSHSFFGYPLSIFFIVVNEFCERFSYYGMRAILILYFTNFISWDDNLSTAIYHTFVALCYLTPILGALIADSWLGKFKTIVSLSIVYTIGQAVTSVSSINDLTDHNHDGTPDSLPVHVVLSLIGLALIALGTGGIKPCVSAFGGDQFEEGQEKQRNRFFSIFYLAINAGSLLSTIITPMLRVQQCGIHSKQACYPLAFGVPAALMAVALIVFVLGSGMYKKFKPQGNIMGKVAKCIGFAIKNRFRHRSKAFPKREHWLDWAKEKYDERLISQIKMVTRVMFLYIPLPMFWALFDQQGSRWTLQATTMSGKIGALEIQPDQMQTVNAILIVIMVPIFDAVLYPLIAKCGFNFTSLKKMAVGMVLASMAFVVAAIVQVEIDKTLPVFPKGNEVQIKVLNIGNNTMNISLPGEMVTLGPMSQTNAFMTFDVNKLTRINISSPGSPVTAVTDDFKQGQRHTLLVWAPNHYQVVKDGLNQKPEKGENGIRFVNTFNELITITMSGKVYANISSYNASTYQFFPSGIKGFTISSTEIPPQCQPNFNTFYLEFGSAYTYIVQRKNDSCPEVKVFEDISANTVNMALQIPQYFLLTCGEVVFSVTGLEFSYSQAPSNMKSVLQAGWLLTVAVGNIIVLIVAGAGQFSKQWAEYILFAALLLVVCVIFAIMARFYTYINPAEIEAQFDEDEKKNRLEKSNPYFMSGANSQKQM

PEPT1 [3] = target: T2, PEPT1; test: [3H]Gly-Sar uptake inhibition in AsPC-1 cells; type: cell-based
PEPT1 [4] = target: T2, PEPT1; test: [3H]Gly-Sar uptake inhibition in Capan-2 cells; type: cell-based
Capan-2 cell monolayers = test: Apical-to-basolateral permeability across Capan-2 monolayers; type: in vitro ADME, human; conditions: 1 mM verapamil (efflux pump inhibitor); data not shown
[5] = Apical-to-basolateral permeability across Caco-2 monolayers; type: in vitro ADME; conditions: human
AsPC-1 cells = test: Cell proliferation; type: cell-based; conditions: Homo sapiens, ASPC1, pH 6, read-out: GI50 AsPC-1
Method in brief: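 AsPC-1 cells (passages 63-65) were grown antibiotic-free in RPMI-1640 with 10% FBS, seeded at 125,000 cells/well and left 24 h. They were washed with pH 6.0 uptake buffer and exposed 2 h at 37 °C to test compound (2-fold dilutions, 4 to 0.25 mmol/L, in that buffer); buffer alone served as 100% viability. Cells were washed twice and recovered 24 h in medium.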

[6] = read-out: IC50 [3H]Gly-Sar uptake inhibition Caco-2, Caco-2 cells, 10 μmol/L Gly-Sar, 30 min, mean ± SD, n = 3
[7] = read-out: IC50 [3H]Gly-Sar uptake inhibition AsPC-1, AsPC-1 cells, 10 μmol/L Gly-Sar, 30 min, mean ± SD, n = 3
[8] = read-out: IC50 [3H]Gly-Sar uptake inhibition Capan-2, Capan-2 cells, 10 μmol/L Gly-Sar, 30 min, mean ± SD, n = 3

Compound | GI50 (Capan-2 cells) [µM] | t1/2 buffer pH 7.4 (Chemical stability) [min] | t1/2 human plasma [1] [min] | t1/2 cell homogenates Caco-2 (Caco-2 cell homogenates) [min] | t1/2 cell homogenates AsPC-1 (AsPC-1 cell homogenates) [min] | t1/2 cell homogenates Capan-2 (Capan-2 cell homogenates) [min] | t1/2 in the presence of thymidine phosphorylase (thymidine phosphorylase) [min] | IC50 (PEPT1 [2]; [6]) [µM] | IC50 (PEPT1 [3]; [7]) [µM] | IC50 (PEPT1 [4]; [8]) [µM] | effect of verapamil on permeability in Capan-2 cells (Capan-2 cell monolayers) | IC50 (PEPT1 [2]) [µM] | IC50 (PEPT1 [3]) [µM] | IC50 (PEPT1 [4]) [µM] | Papp at 2 h, 0.1 mM [5] [×10⁻⁶ cm/s] | GI50 (AsPC-1 cells) [µM]
NCC(=O)N1CCC[C@H]1C(=O)O [glycylproline (Gly-Pro), glycylproline] (H-Gly-Pro-OH) | 29500 ± 6500 | – | – | – | – | – | – | – | – | – | – | – | – | – | – | –
NCC(=O)OC[C@H]1O[C@@H](n2cc(F)c(=O)[nH]c2=O)C[C@@H]1O [5′-L-glycyl-floxuridine] | – | 85.5 ± 3.2 | 72.1 ± 15.0 | 24.1 ± 2.0 | 27.6 ± 5.8 | 49.7 ± 5.6 | 250 ± 54 | 2280 ± 590 | 2710 ± 530 | 2790 ± 80 | – | – | – | – | – | –
N[C@@H](Cc1ccccc1)C(=O)N[C@@H](Cc1ccc(O)cc1)C(=O)OC[C@H]1O[C@@H](n2cc(F)c(=O)[nH]c2=O)C[C@@H]1O [5′-L-phenylalanyl-L-tyrosyl-floxuridine, 5′-L-Phenylalanyl-L-tyrosyl-floxuridine] | – | 233.9 ± 6.6 | 80.6 ± 3.7 | 103.8 ± 55.5 | 59.7 ± 1.4 | 42.8 ± 0.0 | >500 | 660 ± 250 | 610 ± 180 | 1200 ± 160 | not affected | – | – | – | – | –
CN(CC(=O)O)C(=O)CN [glycylsarcosine (Gly-Sar), glycylsarcosine] (H-Gly-[Sar]-OH) | 25700 ± 8100 | – | – | – | – | – | – | – | – | – | – | – | – | – | – | –
CC(C)C[C@H](N)C(=O)NCC(=O)OC[C@H]1O[C@@H](n2cc(F)c(=O)[nH]c2=O)C[C@@H]1O [5′-L-leucyl-L-glycyl-floxuridine, 5′-L-Leucyl-L-glycyl-floxuridine] | – | 23.2 ± 4.1 | 6.7 ± 0.3 | 4.1 ± 0.1 | 3.6 ± 0.8 | 3.9 ± 1.1 | 138 ± 11 | 3800 ± 600 | 510 ± 30 | 340 ± 10 | – | – | – | – | – | –
CC(C)C[C@H](N)C(=O)OC[C@H]1O[C@@H](n2cc(F)c(=O)[nH]c2=O)C[C@@H]1O [5′-L-leucyl-floxuridine] | – | 83.2 ± 1.7 | 82.4 ± 8.7 | 3.2 ± 0.2 | 2.0 ± 0.1 | 4.7 ± 2.1 | – | 3510 ± 110 | 2600 ± 160 | 1450 ± 70 | – | – | – | – | – | –
5′-L-Valyl-L-phenylalanyl-floxuridine | – | 104.7 ± 7.0 | 76.0 ± 14.1 | 57.6 ± 9.3 | 51.6 ± 4.2 | 56.2 ± 12.8 | >500 | 2880 ± 10 | 1030 ± 80 | 460 ± 20 | – | – | – | – | – | –
CC[C@H](C)[C@H](N)C(=O)NCC(=O)OC[C@H]1O[C@@H](n2cc(F)c(=O)[nH]c2=O)C[C@@H]1O [5′-L-isoleucyl-L-glycyl-floxuridine, 5′-L-Isoleucyl-L-glycyl-floxuridine] | – | 33.5 ± 2.4 | 9.5 ± 0.5 | 20.5 ± 1.1 | 25.1 ± 5.8 | 18.7 ± 1.4 | 223 ± 54 | 390 ± 10 | 290 | 440 ± 20 | – | – | – | – | – | –
N[C@@H](Cc1ccccc1)C(=O)NCC(=O)OC[C@H]1O[C@@H](n2cc(F)c(=O)[nH]c2=O)C[C@@H]1O [5′-L-phenylalanyl-L-glycyl-floxuridine, 5′-L-Phenylalanyl-L-glycyl-floxuridine] | – | 132.1 ± 10.2 | 9.7 ± 0.8 | 6.3 ± 0.6 | 10.2 ± 0.3 | 4.3 ± 0.9 | 119 ± 30 | 780 ± 560 | 880 ± 220 | 790 ± 20 | – | – | – | – | – | –
CC[C@H](C)[C@H](N)C(=O)OC[C@H]1O[C@@H](n2cc(F)c(=O)[nH]c2=O)C[C@@H]1O [5′-L-isoleucyl-floxuridine] | – | 1194.5 ± 660.6 | 271.4 ± 3.2 | 192.3 ± 31.8 | 198.0 ± 70.2 | 139.9 ± 15.3 | >500 | 720 ± 30 | 4120 ± 1750 | 2380 ± 120 | – | – | – | – | – | –
CC(C)[C@H](N)C(=O)OC[C@H]1O[C@@H](n2cc(F)c(=O)[nH]c2=O)C[C@@H]1O [5′-L-valyl-floxuridine] | – | 304.0 ± 33.3 | 131.5 ± 54.1 | 9.4 ± 0.5 | 18.7 ± 6.7 | 5.2 ± 2.4 | – | 1880 ± 180 | 2910 ± 380 | 2410 ± 280 | – | – | – | – | – | –
O=c1[nH]c(=O)n([C@H]2C[C@H](O)[C@@H](CO)O2)cc1F [floxuridine, 5-fluoro-2′-deoxyuridine, reference compound] | > 4000 | – | – | – | – | – | – | – | – | – | – | 8430 ± 2660 | 6630 ± 1520 | 16100 ± 6710 | 0.69 ± 0.1 | > 4000
N[C@@H](Cc1ccccc1)C(=O)OC[C@H]1O[C@@H](n2cc(F)c(=O)[nH]c2=O)C[C@@H]1O [5′-L-phenylalanyl-floxuridine] | – | 187.0 ± 19.0 | 62.8 ± 0.8 | 11.1 ± 9.9 | 11.8 ± 1.7 | 3.0 ± 0.1 | >500 | 1990 ± 820 | 1970 ± 90 | 3710 ± 2130 | – | – | – | – | – | –
